Test results: the array DNA melting data of Ke et al. (doi:10.1101/2024.01.08.574731)

Assays:
[1] = melting temperature; fluorescence melt of hairpins on a sequencing array, two-state fit, raised by 9.35 °C to match UV melts; conditions: sodium 0.088 M
In short: (§1)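 Library hairpins on a sequenced MiSeq flow cell carried annealed Cy3 and quencher oligos, and their Cy3 fluorescence was imaged in 50 mM Na-HEPES pH 8.0 with 25 mM NaCl, in 2.5 °C steps up to 60 °C. Signals were normalised to Cy3 before quenching and to control constructs. Melting temperature and folding enthalpy were obtained from bootstrapped two-state fits, combined by inverse-variance weighting across four replicates, and the fitted temperatures were then raised by 9.35 °C to match UV melts.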

[2] = folding enthalpy; higher = less favourable; fluorescence melt of hairpins on a sequencing array, two-state fit; conditions: sodium 0.088 M
In short: as §1

## GATCGGCGTTCCGATC ((((((....))))))
[1]
  Tm: 56.3 °C
[2]
  folding enthalpy: -39.3 kcal/mol

## GATCGGCTATCCGATC ((((((....))))))
[1]
  Tm: 55.8 °C
[2]
  folding enthalpy: -38.4 kcal/mol

## GATCGGCTCTCCGATC ((((((....))))))
[1]
  Tm: 55.4 °C
[2]
  folding enthalpy: -47.3 kcal/mol

## GATCGGCTTCCCGATC ((((((....))))))
[1]
  Tm: 56.4 °C
[2]
  folding enthalpy: -35.5 kcal/mol

## GATCGGGACACCGATC ((((((....))))))
[1]
  Tm: 66 °C
[2]
  folding enthalpy: -38.4 kcal/mol

## GATCGGGAGCCGATC ((((((...))))))
[1]
  Tm: 53.7 °C
[2]
  folding enthalpy: -22 kcal/mol

## GATCGGGATTCCGATC ((((((....))))))
[1]
  Tm: 57.5 °C
[2]
  folding enthalpy: -39.7 kcal/mol

## GATCGGGCACCCGATC ((((((....))))))
[1]
  Tm: 64.6 °C
[2]
  folding enthalpy: -39.9 kcal/mol

## GATCGGGCATCCGATC ((((((....))))))
[1]
  Tm: 63.3 °C
[2]
  folding enthalpy: -41.9 kcal/mol

## GATCGGGCCGCCGATC ((((((....))))))
[1]
  Tm: 59.1 °C
[2]
  folding enthalpy: -37.2 kcal/mol

## GATCGGGCTTCCGATC ((((((....))))))
[1]
  Tm: 59.4 °C
[2]
  folding enthalpy: -41.2 kcal/mol

## GATCGGGGAAACCCAATC (((.(((....))).)))
[1]
  Tm: 32.8 °C
[2]
  folding enthalpy: -20.8 kcal/mol

## GATCGGGTACCGATC ((((((...))))))
[1]
  Tm: 67.5 °C
[2]
  folding enthalpy: -44.7 kcal/mol

## GATCGGGTTCCCGATC ((((((....))))))
[1]
  Tm: 62.8 °C
[2]
  folding enthalpy: -42.5 kcal/mol

## GATCGGGTTCCGATC ((((((...))))))
[1]
  Tm: 56.8 °C
[2]
  folding enthalpy: -39.1 kcal/mol

## GATCGGTACTCCGATC ((((((....))))))
[1]
  Tm: 59.3 °C
[2]
  folding enthalpy: -38.3 kcal/mol

## GATCGGTCACCCGATC ((((((....))))))
[1]
  Tm: 56.4 °C
[2]
  folding enthalpy: -31.4 kcal/mol

## GATCGGTCATCCGATC ((((((....))))))
[1]
  Tm: 59.4 °C
[2]
  folding enthalpy: -39.7 kcal/mol

## GATCGGTCCCCGATC ((((((...))))))
[1]
  Tm: 57.4 °C
[2]
  folding enthalpy: -44.8 kcal/mol

## GATCGGTCGCCCGATC ((((((....))))))
[1]
  Tm: 57.4 °C
[2]
  folding enthalpy: -54.5 kcal/mol

## GATCGGTCGTCCGATC ((((((....))))))
[1]
  Tm: 60.2 °C
[2]
  folding enthalpy: -40.9 kcal/mol

## GATCGGTGCCCGATC ((((((...))))))
[1]
  Tm: 58 °C
[2]
  folding enthalpy: -40.8 kcal/mol

## GATCGGTGCTCCGATC ((((((....))))))
[1]
  Tm: 57.9 °C
[2]
  folding enthalpy: -40.8 kcal/mol

## GATCGGTGGCCGATC ((((((...))))))
[1]
  Tm: 55.9 °C
[2]
  folding enthalpy: -33.8 kcal/mol

## GATCGGTTACCGATC ((((((...))))))
[1]
  Tm: 59.3 °C
[2]
  folding enthalpy: -36.1 kcal/mol

## GATCGGTTGGCCGATC ((((((....))))))
[1]
  Tm: 60.9 °C
[2]
  folding enthalpy: -42 kcal/mol

## GATCGGTTTCCCGATC ((((((....))))))
[1]
  Tm: 57.1 °C
[2]
  folding enthalpy: -40.4 kcal/mol

## GATCGTAAATACGATC ((((((....))))))
[1]
  Tm: 53 °C
[2]
  folding enthalpy: -38.9 kcal/mol

## GATCGTAAGCACGATC ((((((....))))))
[1]
  Tm: 53.9 °C
[2]
  folding enthalpy: -36.4 kcal/mol

## GATCGTAATAACGATC ((((((....))))))
[1]
  Tm: 53.9 °C
[2]
  folding enthalpy: -37 kcal/mol

## GATCGTACCTACGATC ((((((....))))))
[1]
  Tm: 55.6 °C
[2]
  folding enthalpy: -50.5 kcal/mol

## GATCGTAGAGACGATC ((((((....))))))
[1]
  Tm: 51.9 °C
[2]
  folding enthalpy: -25.4 kcal/mol

## GATCGTAGCAACGATC ((((((....))))))
[1]
  Tm: 54.7 °C
[2]
  folding enthalpy: -38.6 kcal/mol

## GATCGTAGTCACGATC ((((((....))))))
[1]
  Tm: 54.1 °C
[2]
  folding enthalpy: -36.1 kcal/mol

## GATCGTATACACGATC ((((((....))))))
[1]
  Tm: 53.9 °C
[2]
  folding enthalpy: -38.4 kcal/mol

## GATCGTATCGACGATC ((((((....))))))
[1]
  Tm: 55.2 °C
[2]
  folding enthalpy: -35 kcal/mol

## GATCGTATGACGATC ((((((...))))))
[1]
  Tm: 55.6 °C
[2]
  folding enthalpy: -34 kcal/mol

## GATCGTATGCACGATC ((((((....))))))
[1]
  Tm: 54.5 °C
[2]
  folding enthalpy: -26.1 kcal/mol

## GATCGTATTAACGATC ((((((....))))))
[1]
  Tm: 55.9 °C
[2]
  folding enthalpy: -37.1 kcal/mol

## GATCGTATTTACGATC ((((((....))))))
[1]
  Tm: 57.6 °C
[2]
  folding enthalpy: -42.5 kcal/mol

## GATCGTCAAGACGATC ((((((....))))))
[1]
  Tm: 58.7 °C
[2]
  folding enthalpy: -37.5 kcal/mol

## GATCGTCACAACGATC ((((((....))))))
[1]
  Tm: 56.9 °C
[2]
  folding enthalpy: -39.3 kcal/mol

## GATCGTCACGACGATC ((((((....))))))
[1]
  Tm: 57.8 °C
[2]
  folding enthalpy: -43.1 kcal/mol

## GATCGTCAGAACGATC ((((((....))))))
[1]
  Tm: 55.1 °C
[2]
  folding enthalpy: -35.2 kcal/mol

## GATCGTCAGGACGATC ((((((....))))))
[1]
  Tm: 58.3 °C
[2]
  folding enthalpy: -45.6 kcal/mol

## GATCGTCCACACGATC ((((((....))))))
[1]
  Tm: 53.9 °C
[2]
  folding enthalpy: -34.7 kcal/mol

## GATCGTCCGGACGATC ((((((....))))))
[1]
  Tm: 62.8 °C
[2]
  folding enthalpy: -52.6 kcal/mol

## GATCGTCGAAACGATC ((((((....))))))
[1]
  Tm: 53.5 °C
[2]
  folding enthalpy: -38.3 kcal/mol

## GATCGTCGAACGATC ((((((...))))))
[1]
  Tm: 53.1 °C
[2]
  folding enthalpy: -33.9 kcal/mol

## GATCGTCGACACGATC ((((((....))))))
[1]
  Tm: 52.2 °C
[2]
  folding enthalpy: -43.9 kcal/mol

## GATCGTCGCTACGATC ((((((....))))))
[1]
  Tm: 55 °C
[2]
  folding enthalpy: -41.6 kcal/mol

## GATCGTCGGTACGATC ((((((....))))))
[1]
  Tm: 53.8 °C
[2]
  folding enthalpy: -27.3 kcal/mol

## GATCGTCGTAACGATC ((((((....))))))
[1]
  Tm: 57.1 °C
[2]
  folding enthalpy: -48.4 kcal/mol

## GATCGTCTCACGATC ((((((...))))))
[1]
  Tm: 57.4 °C
[2]
  folding enthalpy: -40.6 kcal/mol

## GATCGTCTGACGATC ((((((...))))))
[1]
  Tm: 54 °C
[2]
  folding enthalpy: -51.7 kcal/mol

## GATCGTCTTACGATC ((((((...))))))
[1]
  Tm: 57.1 °C
[2]
  folding enthalpy: -34.8 kcal/mol

## GATCGTGACAACGATC ((((((....))))))
[1]
  Tm: 63.5 °C
[2]
  folding enthalpy: -38.4 kcal/mol

## GATCGTGAGAACGATC ((((((....))))))
[1]
  Tm: 59.3 °C
[2]
  folding enthalpy: -31.5 kcal/mol

## GATCGTGAGTACGATC ((((((....))))))
[1]
  Tm: 54 °C
[2]
  folding enthalpy: -31.4 kcal/mol

## GATCGTGCAGACGATC ((((((....))))))
[1]
  Tm: 58.9 °C
[2]
  folding enthalpy: -40.9 kcal/mol

## GATCGTGCTAACGATC ((((((....))))))
[1]
  Tm: 66.3 °C
[2]
  folding enthalpy: -37.7 kcal/mol

## GATCGTGGACACGATC ((((((....))))))
[1]
  Tm: 65.6 °C
[2]
  folding enthalpy: -40.2 kcal/mol

## GATCGTGGCGACGATC ((((((....))))))
[1]
  Tm: 61.4 °C
[2]
  folding enthalpy: -29.9 kcal/mol

## GATCGTGGTCACGATC ((((((....))))))
[1]
  Tm: 57.7 °C
[2]
  folding enthalpy: -41.9 kcal/mol

## GATCGTGTGAACGATC ((((((....))))))
[1]
  Tm: 62.7 °C
[2]
  folding enthalpy: -39.2 kcal/mol

## GATCGTGTGGACGATC ((((((....))))))
[1]
  Tm: 55.7 °C
[2]
  folding enthalpy: -38 kcal/mol

## GATCGTTAACACGATC ((((((....))))))
[1]
  Tm: 52.3 °C
[2]
  folding enthalpy: -37.9 kcal/mol

## GATCGTTACAACGATC ((((((....))))))
[1]
  Tm: 57.3 °C
[2]
  folding enthalpy: -39 kcal/mol

## GATCGTTACGACGATC ((((((....))))))
[1]
  Tm: 57.1 °C
[2]
  folding enthalpy: -39.9 kcal/mol

## GATCGTTATAACGATC ((((((....))))))
[1]
  Tm: 56.7 °C
[2]
  folding enthalpy: -40.1 kcal/mol

## GATCGTTATTACGATC ((((((....))))))
[1]
  Tm: 56.1 °C
[2]
  folding enthalpy: -39.8 kcal/mol

## GATCGTTCAAACGATC ((((((....))))))
[1]
  Tm: 55 °C
[2]
  folding enthalpy: -42.7 kcal/mol
